Assay outcomes as filed in PubChem.
This is a sample that favours compounds with a hit; in the whole collection about 2.2% have one here.
Thrombin inh: thrombin (human) inhibition; alpha-thrombin, Boc-VPR-AMC fluorogenic substrate cleavage; inhibition, % at 5 µM; hit rate 0.26% among 220,000;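 active = inhibition at or above 40%; inactive = inhibition below 40%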
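Material: human alpha-thrombin protein. Incubation: reaction at ambient temperature. Technique: fluorescence of released AMC, ex 355 nm, em 460 nm. Control set: no-compound enzyme wells and no-enzyme blanks. Also added: Boc-VPR-AMC substrate, 15 µM final. Buffer or medium: pH 7.5 Tris (50 mM) with NaCl 150 mM, Tween 20 0.05%.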
FXIIa inh 1536: blocks human coagulation factor XIIa protease activity; purified FXIIa, Boc-QGR-AMC fluorogenic substrate, 2 h; P00748; hit rate 0.3% among 220,000; inhibition, % at 5 µM; in the data active = inhibition above about 40%
Wee1 degr inh: blocks degradation of human Wee1 kinase | HeLa Luc-Wee1K328M stability, luciferase luminescence; 100% = proteasome inhibitor MG132 effect | hit rate 1.2% among 220,000 | reporter increase, % at 5 µM | AID 1321 | P30291;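 active = activation above the mean of all tested compounds plus 3 SD, set per screening run, cut at about 8.8% in these data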;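 note: cells exposed to compound for 20 h before luminescence read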
Target sequence (P30291 whole entry K328M): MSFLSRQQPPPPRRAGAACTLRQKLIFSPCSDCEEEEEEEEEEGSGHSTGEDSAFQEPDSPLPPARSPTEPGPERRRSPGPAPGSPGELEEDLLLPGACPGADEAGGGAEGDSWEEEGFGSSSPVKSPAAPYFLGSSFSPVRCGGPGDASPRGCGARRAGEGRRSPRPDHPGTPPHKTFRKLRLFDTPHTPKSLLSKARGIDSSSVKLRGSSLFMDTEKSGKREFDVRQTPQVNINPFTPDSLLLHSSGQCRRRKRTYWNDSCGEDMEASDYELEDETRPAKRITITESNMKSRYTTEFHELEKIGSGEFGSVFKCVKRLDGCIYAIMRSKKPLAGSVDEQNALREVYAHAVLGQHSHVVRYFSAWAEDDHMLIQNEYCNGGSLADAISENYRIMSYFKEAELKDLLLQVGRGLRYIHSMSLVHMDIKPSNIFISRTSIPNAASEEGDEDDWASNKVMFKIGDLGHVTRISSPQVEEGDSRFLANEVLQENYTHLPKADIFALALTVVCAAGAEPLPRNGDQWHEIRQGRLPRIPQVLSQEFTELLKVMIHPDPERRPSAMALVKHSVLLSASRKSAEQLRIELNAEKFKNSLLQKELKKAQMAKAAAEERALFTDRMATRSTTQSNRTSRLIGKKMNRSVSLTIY
KLK5 inh: inhibitors of human kallikrein 5; hit rate 0.59% among 210,000; inhibition, % at 5 µM; Q9Y337; recombinant hK5, fluorogenic AMC substrate cleavage;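 active = inhibition of 40% or more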
FXIa inh: blocks human coagulation factor XIa protease activity; P03951; purified FXIa, Boc-Glu-Ala-Arg-AMC fluorogenic substrate; inhibition, % at 5 µM; hit rate 0.14% among 220,000; AID 798;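 active = inhibition of at least 40%; inactive = inhibition below 40%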;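 note: fluorescence of freed AMC excited at 355 nm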
Wee1 stab conf: confirmation of human Wee1 degradation inhibitors | HeLa Luc-Wee1K328M degradation, luminescence; vehicle 0%, proteasome-blocked wells 100% | shares compounds with Wee1 degr inh | activation, % at 5 µM | hit rate 4% among 1,100; in the data active = activation above about 8.9%
Of the large screens only hits and unclear results are named; the others gave an inactive call (follow-up assays come after a bar, where shown).

COC(=O)c1ccccc1NC(=O)C(C)Oc1ccccc1 (stereo not given)	Wee1 degr inh 17 | Wee1 stab conf inactive
CN(C)S(=O)(=O)c1ccc(Cl)c(NC(=O)CN2C(=O)NC(C)(C3CC3)C2=O)c1 (stereo not given)	none
COc1ccc(Nc2oc(-c3ccc(OC)cc3)nc2C#N)cc1	Wee1 degr inh 11 | Wee1 stab conf 9.6
COc1ccc(CNC(=O)CCS(=O)(=O)c2cccc3nonc23)cc1	none
O=C(Cc1cccs1)NCCSc1c(-c2ccc(Cl)cc2)[nH]c2ccccc12	Wee1 degr inh 13 | Wee1 stab conf inactive
O=C(CS(=O)(=O)c1c[nH]c2ccccc12)N1CCc2ccccc21	none
CCN(CC)CCSc1nc2ccccc2c(=S)n1-c1ccccc1	Wee1 degr inh 13 | Wee1 stab conf inactive
COc1cccc(-c2nnc(-c3ccco3)o2)c1	Wee1 degr inh 11 | Wee1 stab conf inactive
Brc1ccc(N=C(c2ccccc2)c2ccncc2)cc1	none
CC(C)(C)c1ccc(C2(C)NC(=O)N(CC(=O)Nc3ccc4c(c3)OCO4)C2=O)cc1 (stereo not given)	Wee1 degr inh 14 | Wee1 stab conf inactive
CC(=O)NS(=O)(=O)c1ccc(NC(=O)CSc2ccc(Cl)cc2)cc1	Wee1 degr inh 13 | Wee1 stab conf inactive
Cc1cc(C)c(NS(=O)(=O)c2ccc3c(c2)NC(=O)CC(=O)N3)c(C)c1	none
O=C(O)CNC(=O)CC1S/C(=N/N=C2/NC(=O)CS2)NC1=O (stereo not given)	Wee1 degr inh 13 | Wee1 stab conf inactive
O=C(Nc1ccc(O)cc1)/C(=C/c1ccco1)NC(=O)c1ccccc1	Wee1 degr inh 12 | Wee1 stab conf inactive
Nc1[nH]n(-c2ccccc2)c(=O)c1N=Nc1ccc2ncsc2c1	none
Cc1cc(O)c(C(C)C)cc1NC(=O)c1ccc(Cl)cc1	none
N#C/C(C(=O)N1CCOCC1)=C1/SC(Cc2ccccc2Cl)C(=O)N1c1ccccc1 (stereo not given)	Wee1 degr inh 11 | Wee1 stab conf inactive
O=C1CC(C(=O)Nc2ccccc2)C2(CCCC2)O1 (stereo not given)	none
CCOCCn1c(CN2CCN(c3ccccc3)CC2)nc2c1c(=O)n(C)c(=O)n2C	Wee1 degr inh 11 (no result: Thrombin inh, FXIIa inh 1536, KLK5 inh, FXIa inh) | Wee1 stab conf inactive
CC1(C)Cc2c(C#N)c(N3CCN(C(=O)c4ccccc4)CC3)nc(-c3ccco3)c2CS1	Wee1 degr inh 15 | Wee1 stab conf inactive
Cc1nc(SCC(=O)NC(=O)NC(C)(C)C)nc(C)c1C	none
S=c1[nH]nc(-c2ccco2)n1/N=C/c1ccc(Cl)cc1	Wee1 degr inh 13 | Wee1 stab conf inactive
COP(=O)(CC(=O)c1ccccc1)CC(=O)c1ccccc1	none
CCOc1cc(S(=O)(=O)N2CCN(CC)CC2)ccc1Cl	none
COc1ccc(N2CCN(C(=O)COc3ncnc4ccccc34)CC2)cc1	none
Cc1cc(C)n(-c2cccc(Cl)c2C#N)n1	Wee1 degr inh 13 | Wee1 stab conf inactive
COc1ccc(OC)c(NC(=O)CSc2nnnn2C)c1	none
Nc1cc(=O)[nH]c(SCC(=O)Nc2ccccc2Sc2ccccc2)n1	none
COc1ccc(OCCn2c(=O)sc3ccccc32)cc1	Wee1 degr inh 13 | Wee1 stab conf inactive
O=C(NCCCn1ccnc1)c1cc2ccccc2oc1=O	Wee1 degr inh 13 | Wee1 stab conf inactive
CC(C)CNC(=O)CN(C1CCCCC1)S(=O)(=O)c1ccccc1	Wee1 degr inh 11 | Wee1 stab conf inactive
CCC(C)NC(=O)Cn1cnc2sc(C)c(S(=O)(=O)N3CCN(c4ncccn4)CC3)c2c1=O (stereo not given)	Wee1 degr inh 16 | Wee1 stab conf inactive
Cc1cccc(OCc2n[nH]c(=S)n2Cc2ccccc2)c1	none
O=C(NC(NC(=S)Nc1cc(Cl)ccc1Cl)C(Cl)(Cl)Cl)c1ccco1 (stereo not given)	none
COc1ccc(NCC(=O)n2c(C)c(C)c3ccccc32)cc1OC	none
O=S(=O)(c1ccc(N2CCCCCC2)nc1)N1CCCC1	Wee1 degr inh 13 | Wee1 stab conf inactive
O=C(O)/C(=C/c1ccco1)NC(=O)c1ccccc1	none
CC12CCC(C(=O)Nc3ccccc3)(C(Br)C1=O)C2(C)C (stereo not given)	none
